# Insulin prom up: insulin promoter activators in MIN6 cells, imaging, high-content screening, mouse beta cells; 190,000 tested, 0.3% active; MIN6 insulin promoter-GFP reporter; active compounds read high; z-score at 5 µM;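 active = z-score above 3 at 5 µM with at least 500 cells counted in the well; inconclusive = wells under 500 cells, flagged as cytotoxic or low count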
# HTR2A ag: mouse Htr2a agonists via beta-arrestin recruitment, primary screen, cell-based, luminescence. 5-hydroxytryptamine receptor 2A (Mus musculus), P35363. CHO-K1 mHTR2A beta-arrestin complementation; percent of 30 µM serotonin response. activation, % at 7.6 µM. 360,000 tested, 0.66% active;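 active = activation above a run cutoff, the mean activation of all tested compounds plus 3 SD, cut at about 14% in these data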;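 also: 0% = plate median of compound wells and 100% = 30 µM serotonin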
# Calb FLC: C. albicans growth inhibition with fluconazole, primary screen, CaCi-2 strain, Alamar Blue fluorescence; C. albicans CaCi-2 + fluconazole, 48 h; growth inhibition, % (no concentration beside the values); 300,000 tested, 0.57% active;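 active = growth inhibition above about 58% in most replicates, limit read from the data, passing the limit was not always enough; inconclusive = exactly half the replicates above a set limit; inactive = most replicates below a set limit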;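 also: all wells also contain fluconazole at 8 µg/ml as a sub-toxic cotreatment; 0% = median of DMSO wells and 100% = median of geldanamycin control wells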
# SR-BI DiI inh: inhibitors of SR-BI mediated HDL lipid uptake, primary screen, ldlA[mSR-BI] cells, fluorescence, single point | Scavenger receptor class B member 1 (Mus musculus), Q61009 | ldlA[mSR-BI] CHO cells, DiI-HDL uptake fluorescence, 3 h | inhibition, % at 12.5 µM | 320,000 tested, 0.96% active | AID 488896, 2010;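 active = mean replicate inhibition of at least 70% and a set share of replicates each scoring 70 or more; inconclusive = meets just one of the two criteria; inactive = fails both criteria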;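 also: 0% = median of neutral control wells and 100% = median of positive control wells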
# Target sequence (Q61009 whole entry, looked up): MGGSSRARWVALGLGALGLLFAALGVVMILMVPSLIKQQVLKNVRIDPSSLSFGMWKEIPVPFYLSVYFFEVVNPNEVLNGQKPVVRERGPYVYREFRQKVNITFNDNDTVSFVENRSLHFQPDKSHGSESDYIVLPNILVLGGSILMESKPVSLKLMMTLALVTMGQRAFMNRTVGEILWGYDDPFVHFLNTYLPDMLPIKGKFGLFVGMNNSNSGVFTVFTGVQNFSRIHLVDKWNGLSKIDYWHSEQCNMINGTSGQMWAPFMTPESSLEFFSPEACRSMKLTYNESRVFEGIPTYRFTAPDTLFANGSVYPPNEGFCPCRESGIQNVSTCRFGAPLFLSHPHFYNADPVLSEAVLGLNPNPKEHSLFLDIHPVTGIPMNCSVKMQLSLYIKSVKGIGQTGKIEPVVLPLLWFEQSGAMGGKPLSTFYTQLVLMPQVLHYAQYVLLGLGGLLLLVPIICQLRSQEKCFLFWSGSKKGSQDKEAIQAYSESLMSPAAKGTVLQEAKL
# beta cell repl: inducers of MIN6 beta-cell proliferation, primary screen, ATP luminescence, uHTS; MIN6 cells proliferation, ATPlite luminescence, 48 h; cells starved in 0.2% serum; 100% = growth in 10% serum; proliferation, % at 10 µM; 330,000 tested, 0.29% active; AID 2380, 2010;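 active = compounds whose signal lies at least 3.5 SD above the mean of all wells on their plate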;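 also: 0% = DMSO-treated cells in low-serum medium and 100% = 10% serum control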
# SR-BI DiI-HDL act: activators of SR-BI mediated DiI-HDL uptake, primary screen, ldlA[mSR-BI] CHO cells, DiI fluorescence; 3 h; 100 = double the neutral-control signal; activation, % at 12.5 µM; 320,000 tested, 0.096% active;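 active = mean replicate activation of at least 60% and every replicate at or above 60%; inconclusive = mean or all-replicate condition met, but not both; inactive = mean below 60% and not all replicates reaching 60%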;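 also: 0% = median plate neutral-control signal and 100% = twice that signal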
#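 Material: SR-BI-overexpressing, LDLR-lacking CHO cells | Dosing: Single compound concentration, delivered by pin transfer | Probe or stimulus: Labelled HDL, 10 µg/mL | Signal: Bottom-read cell fluorescence after medium removal, ex 550/em 595 nm | Schedule: 3 h, 37 °C | Evaluation: HDL uptake via cellular fluorescence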
# Starred values were filed as active, the others as inactive; i = inactive; ? = inconclusive; . = not tested or not shown. Only some compounds are listed: those with a hit (about 2.4% of all), similar ones and a draw of the others.
SMILES,Insulin prom up,HTR2A ag,Calb FLC,SR-BI DiI inh,beta cell repl,SR-BI DiI-HDL act
CC1/C(=N/O)CC(c2ccco2)NC1c1ccco1 (stereo not given),-0.15,7,-6,-38,0,38
COc1ccc(C2C(C(=O)N3CCOCC3)CCC(=O)N2c2ccc(OC)cc2)cc1 (stereo not given),3.7*,-9,10,-2,-1,2
CC(C)(C)c1ccc(C(=O)NC2CCN(Cc3ccccc3)CC2)cc1,.,-16,-21,6,-3,-6
COc1ccc(OC)c(NC(=O)CS(=O)(=O)c2ccccc2)c1,-0.12,9,0,-11,-3,11
O=C(Nc1ccc(-c2cn3c(n2)SCC3)cc1)c1ccc2ccccc2n1,-0.34,1,62,55,-1,-55
O=C(NC1CCCCC1)c1cccc2c(-c3ccc(F)c(F)c3)coc12,.,-4,.,.,.,.
CCCCN(C(=O)Cc1ccc(S(=O)(=O)N2CCOCC2)s1)c1c(N)n(CC(C)C)c(=O)[nH]c1=O,.,-2,.,-22,-2,22
COc1cccc(NC(=O)C2(C)CCN2C(=O)CCc2ccc(Cl)cc2Cl)c1 (stereo not given),.,5,.,.,.,.
O=C1C(NS(=O)(=O)c2ccccc2)=C(N2CCN(c3ccc(F)cc3)CC2)C(=O)c2ccccc21,-0.24,-1,24,87*,-5,-87
CNc1ncc(C(=O)c2ccc(F)cc2)s1,0.52,3,0,5,10*,-5
CC(=O)Nc1ccc(NC(=O)COc2ccc(-c3ccc(C#N)cc3)cc2)cc1,.,11,.,-20,9,20
N#Cc1cc(C(=O)c2cc(Cl)ccc2O)cn(-c2ccccc2)c1=O,-0.01,2,0,-76,0,76*
COC(=O)c1cccc(NC(=O)/C=C/c2cccc([N+](=O)[O-])c2)c1,-0.13,-2,5,73*,0,-73
CCCCCn1c(=O)c(-c2nc3ccccc3[nH]2)c(O)c2ccccc21,-5.3,2,4,95*,-4,-95
O=C(Nc1ccc(F)cc1)N1CCN(c2nc3ccccc3s2)CC1,-0.74,23*,-15,21,-4,-21
O=C1c2ccccc2C(=O)C1c1ccc(Br)cc1,.,0,-1,-7,-3,7
NNC(=S)Nc1cccc(Cl)c1,0.28,-5,92*,.,1,.
CCN1/C(=C/C=C/c2sc3ccccc3[n+]2CC)Sc2ccccc21,.,-8,27,i,-8,722*
CS(=O)(=O)c1ccccc1-c1nnc(NC(=O)c2cccc(N3C(=O)CCC3=O)c2)o1,.,-3,0,-17,2,17
Cc1cc(C)cc(-n2c(C)cc(/C=N\NC(=O)COc3cccc4cccnc34)c2C)c1,-0.23,0,8,76*,-5,-76
O=C(C1CCN(c2nnc(-n3cccc3)s2)CC1)N1CCN(c2cccc(C(F)(F)F)c2)CC1,-1.8,3,26,72*,-3,-72
Cc1nn(C)c(C)c1/C=C/C(=O)c1ccc(Cl)cc1Cl,-0.85,-1,92*,31,-7,-31
COc1ccc(/C=C2\Sc3ccc(C(=O)NC4CC4)cc3N(C)C2=O)cc1OC,.,-8,2,76*,4,-76
O=C1COc2ccc(C(=O)COC(=O)c3ccco3)cc2N1,0.3,-3,6,.,-1,.
CCOc1ccc(OCc2ccc(C(=O)N3CCCCC3)o2)cc1,.,-3,-5,-14,1,14
O=C(COC(=O)Cn1cc(C(F)(F)F)ccc1=O)NCc1ccccc1,.,-2,.,-28,-2,28
